Data as given in ChEMBL document CHEMBL4152390, “Discovery of the First-in-Class Dual Histone Deacetylase-Proteasome Inhibitor” (J Med Chem, 2018).
Active and inactive are the calls of the source. No cut-off for these calls is given here.

What was measured:
Histone deacetylase 2 = Histone deacetylase 2 (Homo sapiens, UniProt Q92769); experiment: Inhibition of C-terminal GST-tagged recombinant human HDAC2 expressed in baculovirus infected insect cells using RHKK(Ac)AMC as substrate by fluorescence-based assay
[1] = target: T1, Proteasome Macropain subunit MB1 (Homo sapiens, UniProt P28074); experiment: Inhibition of chymotrypsin-like activity of 20S proteasome in human SEM cells using Suc-LLVY aminoluciferin as substrate after 2 hrs by proteasome-Glo assay; format: cell-based
T1 sequence (P28074 whole entry): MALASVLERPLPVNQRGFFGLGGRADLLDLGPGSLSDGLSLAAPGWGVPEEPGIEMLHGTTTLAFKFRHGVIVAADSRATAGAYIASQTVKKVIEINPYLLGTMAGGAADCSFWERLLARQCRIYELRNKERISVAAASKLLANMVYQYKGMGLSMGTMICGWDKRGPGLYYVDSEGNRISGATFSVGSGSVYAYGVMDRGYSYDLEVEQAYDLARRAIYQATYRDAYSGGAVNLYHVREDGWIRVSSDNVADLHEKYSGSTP

SEM cells [2] = experiment: Inhibition of HDAC6/chymotrypsin-like activity of 20S proteasome in human SEM cells assessed as increase in ATF6 protein expression at 0.1 to 10 uM after 18 hrs by Western blot assay; format: cell-based
Procedure, shortened: (§1)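 Cells treated 18 h at indicated concentrations; lysates analysed by western blot for heat shock (Grp94, HSP70, HSP40, HSP27), UPR (BIP, ATF4, ATF6, pJNK) and autophagy (LC3B, p62) proteins.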

[3] = target: T2, Protein deacetylase HDAC6 (Homo sapiens) (UniProt Q9UBN7); experiment: Inhibition of HDAC6 in imatinib-resistant human SUP-B15 cells assessed as increase in acetyl-histone H3 expression at 0.1 to 10 uM after 24 hrs by immunoblot assay; format: cell-based
T2 sequence (whole entry): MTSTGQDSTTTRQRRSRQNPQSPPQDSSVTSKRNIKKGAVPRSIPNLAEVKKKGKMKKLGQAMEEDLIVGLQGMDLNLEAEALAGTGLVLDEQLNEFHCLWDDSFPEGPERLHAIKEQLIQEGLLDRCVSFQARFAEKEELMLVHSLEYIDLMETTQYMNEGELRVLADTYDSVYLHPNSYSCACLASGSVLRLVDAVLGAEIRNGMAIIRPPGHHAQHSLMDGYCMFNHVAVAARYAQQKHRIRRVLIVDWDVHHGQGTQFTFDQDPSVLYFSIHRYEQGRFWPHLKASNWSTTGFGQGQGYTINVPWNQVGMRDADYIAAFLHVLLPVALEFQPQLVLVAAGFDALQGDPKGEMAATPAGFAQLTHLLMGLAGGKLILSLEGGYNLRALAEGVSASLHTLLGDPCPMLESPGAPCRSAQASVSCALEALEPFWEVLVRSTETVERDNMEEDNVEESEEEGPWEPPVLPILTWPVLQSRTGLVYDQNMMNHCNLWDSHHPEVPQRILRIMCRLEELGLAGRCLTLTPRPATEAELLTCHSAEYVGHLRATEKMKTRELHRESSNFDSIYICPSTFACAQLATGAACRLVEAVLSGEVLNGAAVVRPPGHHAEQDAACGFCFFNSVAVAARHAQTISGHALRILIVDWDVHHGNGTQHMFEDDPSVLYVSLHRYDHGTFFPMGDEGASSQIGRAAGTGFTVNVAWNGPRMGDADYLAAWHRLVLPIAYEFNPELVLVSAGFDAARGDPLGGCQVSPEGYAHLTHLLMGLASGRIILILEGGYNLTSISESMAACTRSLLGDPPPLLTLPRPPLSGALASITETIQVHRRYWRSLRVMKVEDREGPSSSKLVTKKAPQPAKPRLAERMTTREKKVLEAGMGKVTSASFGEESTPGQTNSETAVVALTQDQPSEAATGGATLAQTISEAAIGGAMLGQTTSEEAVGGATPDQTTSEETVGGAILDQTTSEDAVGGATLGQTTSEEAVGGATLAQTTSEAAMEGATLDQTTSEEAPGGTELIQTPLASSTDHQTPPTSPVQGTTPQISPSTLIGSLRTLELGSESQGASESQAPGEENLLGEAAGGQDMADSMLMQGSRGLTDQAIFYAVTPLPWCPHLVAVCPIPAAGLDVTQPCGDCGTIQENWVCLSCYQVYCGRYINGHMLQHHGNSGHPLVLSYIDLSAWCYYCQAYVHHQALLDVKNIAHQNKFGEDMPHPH
Procedure, shortened: (§2)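 Cells exposed for 24 h at indicated concentrations; lysates immunoblotted for acetyl-α-tubulin, acetyl-histone H3, PARP, with GAPDH as loading control.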

[4] = target: T3, Protein deacetylase HDAC6 (Homo sapiens, UniProt Q9UBN7); experiment: Inhibition of N-terminal GST-tagged recombinant human HDAC6 expressed in baculovirus infected insect cells using RHKK(Ac)AMC as substrate by fluorescence-based assay
T3 sequence (Q9UBN7 whole entry): T2 sequence (whole entry)

[5] = target: T4, Proteasome component C5 (Homo sapiens) (UniProt P20618); experiment: Inhibition of caspase-like activity of 20S proteasome in human SEM cells at 4 nM to 25 uM using Z-nLPnLD-aminoluciferin as substrate after 2 hrs by proteasome-Glo assay; format: cell-based
T4 sequence (whole entry): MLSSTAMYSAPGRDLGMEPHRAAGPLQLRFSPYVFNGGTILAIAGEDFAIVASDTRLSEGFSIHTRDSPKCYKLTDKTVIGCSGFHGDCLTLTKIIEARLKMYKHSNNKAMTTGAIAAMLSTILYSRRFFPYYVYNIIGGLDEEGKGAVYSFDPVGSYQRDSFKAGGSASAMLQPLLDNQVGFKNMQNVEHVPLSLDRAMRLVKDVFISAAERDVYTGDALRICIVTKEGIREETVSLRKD

SUP-B15 = experiment: Inhibition of HDAC6/chymotrypsin-like activity of 20S proteasome in imatinib-resistant human SUP-B15 cells assessed as increase in cleaved PARP expression at 0.1 to 10 uM after 24 hrs by immunoblot assay; format: cell-based; procedure, shortened: as §2
[6] = target: T2, Protein deacetylase HDAC6 (Homo sapiens); experiment: Inhibition of HDAC6 in human HL60 cells assessed as increase in acetyl-histone H3 expression at 0.1 to 10 uM after 24 hrs by immunoblot assay; format: cell-based; procedure, shortened: as §2
[7] = Cytotoxicity against human BCP-ALL cells derived from patient 2 after 72 hrs by CellTiter-Glo luminescent cell viability assay; format: functional, cell-based
Procedure, shortened: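 Compounds dispensed digitally at increasing concentrations, 50 nM–25 μM; viability read by CellTiter-Glo luminescence after 72 h. Raw data normalized to controls, IC50 from sigmoid dose curve by non-linear regression. Patient samples: primary cells from newly diagnosed or relapsed patients, cultured in stem cell expansion or mononuclear cell medium.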

[8] = target: Proteasome Macropain subunit (Homo sapiens) (UniProt P49721); experiment: Inhibition of trypsin-like activity of 20S proteasome in human imatinib-resistant SUP-B15 cells at 4 nM to 25 uM using Z-LRR-aminoluciferin as substrate after 2 hrs by proteasome-Glo assay; format: cell-based
SEM cells [9] = experiment: Cell cycle arrest in human SEM cells assessed as accumulation at S phase after 48 hrs by propidium iodide staining-based FACS analysis; format: functional
SEM cells [10] = experiment: Inhibition of HDAC6/chymotrypsin-like activity of 20S proteasome in human SEM cells assessed as increase in HSP40 protein expression at 0.1 to 10 uM after 18 hrs by Western blot assay; format: cell-based; procedure, shortened: as §1

Proteasome Macropain subunit (Homo sapiens), sequence (P49721 whole entry): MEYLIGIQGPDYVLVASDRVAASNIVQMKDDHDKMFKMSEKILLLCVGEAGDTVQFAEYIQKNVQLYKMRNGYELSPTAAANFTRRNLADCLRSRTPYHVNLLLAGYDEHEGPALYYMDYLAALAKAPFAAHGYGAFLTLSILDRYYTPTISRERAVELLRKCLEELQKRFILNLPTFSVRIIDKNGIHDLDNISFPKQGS
Histone deacetylase 2, sequence (Q92769 whole entry): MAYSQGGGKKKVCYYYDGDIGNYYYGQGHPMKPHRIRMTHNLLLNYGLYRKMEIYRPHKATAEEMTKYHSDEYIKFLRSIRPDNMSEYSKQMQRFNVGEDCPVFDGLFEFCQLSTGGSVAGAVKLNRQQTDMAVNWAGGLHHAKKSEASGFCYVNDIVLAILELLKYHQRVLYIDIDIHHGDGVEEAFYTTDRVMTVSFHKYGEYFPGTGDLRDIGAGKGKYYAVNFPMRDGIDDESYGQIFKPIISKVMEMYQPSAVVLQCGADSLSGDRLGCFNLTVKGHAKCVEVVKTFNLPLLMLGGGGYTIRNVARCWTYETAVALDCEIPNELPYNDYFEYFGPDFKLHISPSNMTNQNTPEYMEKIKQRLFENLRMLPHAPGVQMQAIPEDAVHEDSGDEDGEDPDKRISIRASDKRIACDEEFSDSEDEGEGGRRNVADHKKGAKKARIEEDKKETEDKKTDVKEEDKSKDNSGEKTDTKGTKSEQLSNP

IC50 (Histone deacetylase 2): 18000 nM | IC50 [1]: 394 nM | inhibition [3]: Active | IC50 [4]: 270 nM | inhibition [5]: inactive | inhibition [6]: Active | inhibition [8]: inactive
Compound: C[C@H](NC(=O)[C@H](CC(=O)NCC(C)(C)C)NC(=O)c1ccc(C(=O)NO)cc1)C(=O)NCc1ccccc1
inhibition (SEM cells [2]): Active | inhibition (SUP-B15): Active | IC50 [7]: 1840 nM | Activity (SEM cells [9]): Dose-dependent effect | inhibition (SEM cells [10]): Active
